ChEMBL document CHEMBL3124772, “Design, synthesis, and evaluation of conformationally restricted acetanilides as potent and selective β3 adrenergic receptor agonists for the treatment of overactive bladder” (J Med Chem, 2014)

Experiments:
[1] = biological target: Beta-1 adrenergic receptor (Homo sapiens, UniProt P08588); experiment: Displacement of [125I]-cyanopindolol from recombinant human beta-1 adrenergic receptor expressed in CHO cell membranes after 1 hr by scintillation counting analysis
Beta-1 adrenergic receptor, sequence (P08588 whole entry): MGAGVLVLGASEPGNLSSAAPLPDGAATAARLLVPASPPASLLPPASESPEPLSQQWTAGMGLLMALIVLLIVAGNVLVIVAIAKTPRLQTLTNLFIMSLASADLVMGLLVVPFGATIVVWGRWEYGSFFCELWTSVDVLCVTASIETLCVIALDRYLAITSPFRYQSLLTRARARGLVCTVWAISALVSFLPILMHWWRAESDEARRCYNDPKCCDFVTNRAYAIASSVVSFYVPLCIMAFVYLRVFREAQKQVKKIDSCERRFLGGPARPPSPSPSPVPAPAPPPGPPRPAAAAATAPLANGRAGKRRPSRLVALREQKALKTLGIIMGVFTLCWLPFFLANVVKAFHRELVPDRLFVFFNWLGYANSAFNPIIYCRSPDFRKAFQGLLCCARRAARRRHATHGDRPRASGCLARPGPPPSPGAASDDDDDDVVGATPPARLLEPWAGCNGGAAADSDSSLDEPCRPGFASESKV

[2] = Half life in Sprague-Dawley rat at 1 mg/kg, iv and 2 mg/kg, po; format: ADME, organism-based; details: in vivo
[3] = Oral bioavailability in Sprague-Dawley rat at 2 mg/kg; format: ADME, organism-based; details: in vivo
[4] = Plasma clearance in Sprague-Dawley rat at 1 mg/kg, iv and 2 mg/kg, po; format: ADME, organism-based
[5] = tested on: Plasma; experiment: (§1) Fraction unbound in Sprague-Dawley rat plasma at 1 mg/kg, iv and 2 mg/kg, po; format: ADME, organism-based; details: in vivo, BLD = below limit of detection
[6] = biological target: T1, Beta-3 adrenergic receptor (Homo sapiens, UniProt P13945); experiment: Agonist activity at human beta-3 adrenergic receptor expressed in CHO cells assessed as increase in intracellular cAMP accumulation at 10^-10 to 10^-5 M after 30 mins by time-resolved fluorescence assay relative to R-(-)isoproterenol; format: functional, cell-based
In short: (§2)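 CHO cells stably transfected with cloned β3-AR, harvested after 3 days subculture with enzyme-free dissociation, 6000 cells in HBSS with 5 mM HEPES, 0.1% BSA and 0.6 mM IBMX. Ligand at 10⁻¹⁰ to 10⁻⁵ M final, 30 min room temperature with labeled cAMP antibody; LANCE TR-FRET read after 1 h detection, cAMP from standard curve.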
Target sequence in this assay (P13945 whole entry, looked up): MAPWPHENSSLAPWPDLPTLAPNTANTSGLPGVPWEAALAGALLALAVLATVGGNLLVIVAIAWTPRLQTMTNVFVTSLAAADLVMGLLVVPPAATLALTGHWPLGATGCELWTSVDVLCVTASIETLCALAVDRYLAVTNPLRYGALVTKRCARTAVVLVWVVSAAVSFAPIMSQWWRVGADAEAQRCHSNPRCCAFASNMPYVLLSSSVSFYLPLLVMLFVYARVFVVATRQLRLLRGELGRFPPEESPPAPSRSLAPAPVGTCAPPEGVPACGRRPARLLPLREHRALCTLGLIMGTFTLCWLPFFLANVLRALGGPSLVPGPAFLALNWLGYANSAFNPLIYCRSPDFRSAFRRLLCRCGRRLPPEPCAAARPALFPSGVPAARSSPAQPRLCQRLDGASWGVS

[7] = Intrinsic clearance in rat liver microsomes; format: ADME; details: read-out: CLH
[8] = Apparent permeability in MDCK2 cells; format: ADME, cell-based, Canis lupus familiaris, MDCK-II; details: dog, MDCK
[9] = biological target: Beta-2 adrenergic receptor (Homo sapiens, UniProt P07550); experiment: Displacement of [125I]-cyanopindolol from recombinant human beta-2 adrenergic receptor expressed in CHO cell membranes after 1 hr by scintillation counting analysis
Beta-2 adrenergic receptor, sequence (P07550 whole entry): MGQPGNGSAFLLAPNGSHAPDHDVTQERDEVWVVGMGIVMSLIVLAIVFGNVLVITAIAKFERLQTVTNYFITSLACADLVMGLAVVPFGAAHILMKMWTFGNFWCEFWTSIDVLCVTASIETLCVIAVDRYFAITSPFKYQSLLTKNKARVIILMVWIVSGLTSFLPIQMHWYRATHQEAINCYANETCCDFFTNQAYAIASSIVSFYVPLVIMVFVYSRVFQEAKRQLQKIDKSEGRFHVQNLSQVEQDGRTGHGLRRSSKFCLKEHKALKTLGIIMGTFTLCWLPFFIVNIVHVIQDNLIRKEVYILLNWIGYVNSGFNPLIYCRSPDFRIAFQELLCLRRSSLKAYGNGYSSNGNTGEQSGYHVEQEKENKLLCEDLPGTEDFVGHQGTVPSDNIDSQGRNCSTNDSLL

[10] = biological target: T1, Beta-3 adrenergic receptor; experiment: Agonist activity at human beta-3 adrenergic receptor expressed in CHO cells assessed as increase in intracellular cAMP accumulation after 30 mins by time-resolved fluorescence assay; format: functional, cell-based; in short: as §2
Target sequence in this assay (P13945 whole entry): as the sequence (P13945 whole entry, looked up) above

[11] = Half life in rhesus monkey at 1 mg/kg, iv and 2 mg/kg, po; format: ADME, organism-based, Macaca mulatta; details: in vivo
[12] = Oral bioavailability in rhesus monkey at 2 mg/kg; format: ADME, organism-based, Macaca mulatta; details: in vivo
[13] = biological target: Beta-3 adrenergic receptor (Canis lupus familiaris) (UniProt O02662); experiment: Agonist activity at dog beta-3 adrenergic receptor expressed in CHO cells assessed as increase in intracellular cAMP accumulation at 10^-10 to 10^-5 M after 30 mins by time-resolved fluorescence assay relative to R-(-)isoproterenol; format: functional, cell-based; in short: as §2
Beta-3 adrenergic receptor (Canis lupus familiaris), sequence (O02662 whole entry): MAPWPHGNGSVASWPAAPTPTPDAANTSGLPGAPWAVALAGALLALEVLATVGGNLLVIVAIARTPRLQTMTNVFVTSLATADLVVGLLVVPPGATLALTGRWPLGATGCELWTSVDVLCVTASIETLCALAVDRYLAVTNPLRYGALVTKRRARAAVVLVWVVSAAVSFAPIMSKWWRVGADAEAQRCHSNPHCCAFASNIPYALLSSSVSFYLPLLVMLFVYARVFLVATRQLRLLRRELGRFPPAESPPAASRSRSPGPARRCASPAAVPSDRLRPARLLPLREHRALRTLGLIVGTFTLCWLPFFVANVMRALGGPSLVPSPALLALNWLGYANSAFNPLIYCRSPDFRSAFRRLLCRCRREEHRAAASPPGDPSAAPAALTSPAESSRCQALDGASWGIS

[14] = biological target: Beta-3 adrenergic receptor (Macaca mulatta) (UniProt Q28524); experiment: Agonist activity at rhesus monkey beta-3 adrenergic receptor expressed in CHO cells assessed as increase in intracellular cAMP accumulation at 10^-10 to 10^-5 M after 30 mins by time-resolved fluorescence assay relative to R-(-)isoproterenol; format: functional, cell-based; in short: as §2
Beta-3 adrenergic receptor (Macaca mulatta), sequence (Q28524 whole entry): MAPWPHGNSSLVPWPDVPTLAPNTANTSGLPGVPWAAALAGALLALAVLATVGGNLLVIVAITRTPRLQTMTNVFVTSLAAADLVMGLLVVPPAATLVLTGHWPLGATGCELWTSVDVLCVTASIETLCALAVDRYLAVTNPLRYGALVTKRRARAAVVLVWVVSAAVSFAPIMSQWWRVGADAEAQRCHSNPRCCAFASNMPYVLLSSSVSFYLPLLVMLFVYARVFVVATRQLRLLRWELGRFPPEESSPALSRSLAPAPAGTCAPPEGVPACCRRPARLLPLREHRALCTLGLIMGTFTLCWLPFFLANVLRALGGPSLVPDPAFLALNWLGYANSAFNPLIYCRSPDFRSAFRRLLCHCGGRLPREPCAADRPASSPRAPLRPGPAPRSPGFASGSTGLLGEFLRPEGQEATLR

[15] = biological target: Sodium-dependent serotonin transporter (Homo sapiens, UniProt P31645); experiment: Inhibition of human SERT expressed in HEK293 cells incubated for 30 mins prior to fluorescent substrate addition measured after 30 mins by fluorescent dye uptake assay; format: cell-based
In short: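 HEK293 stably expressing human SERT, 20000 cells/well plated overnight at 37 °C, then in HBSS with 20 mM HEPES and 0.1% BSA. Compound added from 100× DMSO stock, 30 min at 37 °C, then fluorescent transporter substrate for 30 more min. Fluorescence read at 440/520 nm, normalized to DMSO (0%) and 10 μM fluoxetine (100%), four-parameter fit for IC50.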

[16] = Intrinsic clearance in monkey liver microsomes; format: ADME, Macaca mulatta, Microsome; details: rhesus monkey, read-out: CLH
[17] = Plasma clearance in Beagle dog at 1 mg/kg, iv and 2 mg/kg, po; format: ADME, organism-based, Canis lupus familiaris
[18] = biological target: Beta-3 adrenergic receptor (Rattus norvegicus, UniProt P26255); experiment: Agonist activity at rat beta-3 adrenergic receptor expressed in CHO cells assessed as increase in intracellular cAMP accumulation after 30 mins by time-resolved fluorescence assay; format: functional, cell-based; in short: as §2
Beta-3 adrenergic receptor (Rattus norvegicus, UniProt P26255), sequence (P26255 whole entry): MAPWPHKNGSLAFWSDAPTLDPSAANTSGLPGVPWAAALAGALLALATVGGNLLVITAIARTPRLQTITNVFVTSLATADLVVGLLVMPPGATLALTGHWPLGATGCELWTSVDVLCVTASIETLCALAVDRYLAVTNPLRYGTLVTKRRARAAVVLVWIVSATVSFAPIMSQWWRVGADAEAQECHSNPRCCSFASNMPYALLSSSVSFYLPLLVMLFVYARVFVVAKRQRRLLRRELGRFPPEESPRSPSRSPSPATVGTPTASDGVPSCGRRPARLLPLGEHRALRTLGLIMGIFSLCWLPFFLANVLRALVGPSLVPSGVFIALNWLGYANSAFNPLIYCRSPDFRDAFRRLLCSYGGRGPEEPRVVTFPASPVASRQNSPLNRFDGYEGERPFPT

[19] = Intrinsic clearance in dog liver microsomes; format: ADME, Canis lupus familiaris; details: read-out: CLH
[20] = tested on: Plasma; experiment: Unbound plasma concentration in acetic acid-induced Sprague-Dawley rat bladder hyperactivity model at 1 mg/kg, iv administered as 1 to 2 hrs infusion; format: ADME, organism-based; design: dose 1 mg/kg, route intravenous; details: in vivo
[21] = organism: Homo sapiens; experiment: Selectivity ratio of IC50 for human SERT to EC50 for human beta-3 adrenergic receptor
[22] = biological target: Cytochrome P450 3A4 (Homo sapiens, UniProt P08684); experiment: Inhibition of CYP3A4 in human liver microsomes assessed as testosterone 6beta-hydroxylation; format: ADME
[23] = tested on: Plasma; experiment: Unbound plasma concentration in acetic acid-induced Sprague-Dawley rat bladder hyperactivity model at 10 mg/kg, iv administered as 1 to 2 hrs infusion; format: ADME, organism-based; design: dose 10 mg/kg, route intravenous; details: in vivo
[24] = biological target: Sodium channel protein type 5 subunit alpha (Homo sapiens, UniProt Q14524); experiment: Inhibition of human NaV1.5
[25] = tested on: Plasma; experiment: Unbound plasma concentration in acetic acid-induced Sprague-Dawley rat bladder hyperactivity model at 3 mg/kg, iv administered as 1 to 2 hrs infusion; format: ADME, organism-based; design: dose 3 mg/kg, route intravenous; details: in vivo
[26] = biological target: Cytochrome P450 2D6 (Homo sapiens, UniProt P10635); experiment: Inhibition of CYP2D6 in human liver microsomes assessed as dextromethorphan O-demethylation; format: ADME
Cytochrome P450 2D6, sequence (P10635 whole entry, the tested form may be a part): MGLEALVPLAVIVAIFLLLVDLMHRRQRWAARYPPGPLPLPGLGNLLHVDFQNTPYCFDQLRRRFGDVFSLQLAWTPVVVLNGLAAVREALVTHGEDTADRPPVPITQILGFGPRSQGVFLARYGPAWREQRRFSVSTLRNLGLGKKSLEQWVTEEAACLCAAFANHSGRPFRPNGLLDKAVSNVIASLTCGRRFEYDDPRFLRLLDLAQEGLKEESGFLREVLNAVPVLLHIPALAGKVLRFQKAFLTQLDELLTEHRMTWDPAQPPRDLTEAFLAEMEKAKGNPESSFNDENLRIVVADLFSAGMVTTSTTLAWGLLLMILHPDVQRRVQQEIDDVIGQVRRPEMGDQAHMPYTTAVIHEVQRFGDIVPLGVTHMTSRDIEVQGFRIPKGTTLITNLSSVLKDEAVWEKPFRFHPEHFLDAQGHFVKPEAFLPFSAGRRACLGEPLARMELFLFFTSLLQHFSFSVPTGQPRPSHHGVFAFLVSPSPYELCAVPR

[27] = tested on: Rattus norvegicus; experiment: Reduction of micturition pressure at 27 uM unbound plasma level in acetic acid-induced Sprague-Dawley rat bladder hyperactivity model at 10 mg/kg, iv administered as 1 to 2 hrs infusion relative to vehicle-treated control; format: functional; design: scale not given: the % may be the effect or the level left
[28] = biological target: Voltage-gated inwardly rectifying potassium channel KCNH2 (Homo sapiens, UniProt Q12809); experiment: Inhibition of human ERG
Voltage-gated inwardly rectifying potassium channel KCNH2, sequence (Q12809 whole entry): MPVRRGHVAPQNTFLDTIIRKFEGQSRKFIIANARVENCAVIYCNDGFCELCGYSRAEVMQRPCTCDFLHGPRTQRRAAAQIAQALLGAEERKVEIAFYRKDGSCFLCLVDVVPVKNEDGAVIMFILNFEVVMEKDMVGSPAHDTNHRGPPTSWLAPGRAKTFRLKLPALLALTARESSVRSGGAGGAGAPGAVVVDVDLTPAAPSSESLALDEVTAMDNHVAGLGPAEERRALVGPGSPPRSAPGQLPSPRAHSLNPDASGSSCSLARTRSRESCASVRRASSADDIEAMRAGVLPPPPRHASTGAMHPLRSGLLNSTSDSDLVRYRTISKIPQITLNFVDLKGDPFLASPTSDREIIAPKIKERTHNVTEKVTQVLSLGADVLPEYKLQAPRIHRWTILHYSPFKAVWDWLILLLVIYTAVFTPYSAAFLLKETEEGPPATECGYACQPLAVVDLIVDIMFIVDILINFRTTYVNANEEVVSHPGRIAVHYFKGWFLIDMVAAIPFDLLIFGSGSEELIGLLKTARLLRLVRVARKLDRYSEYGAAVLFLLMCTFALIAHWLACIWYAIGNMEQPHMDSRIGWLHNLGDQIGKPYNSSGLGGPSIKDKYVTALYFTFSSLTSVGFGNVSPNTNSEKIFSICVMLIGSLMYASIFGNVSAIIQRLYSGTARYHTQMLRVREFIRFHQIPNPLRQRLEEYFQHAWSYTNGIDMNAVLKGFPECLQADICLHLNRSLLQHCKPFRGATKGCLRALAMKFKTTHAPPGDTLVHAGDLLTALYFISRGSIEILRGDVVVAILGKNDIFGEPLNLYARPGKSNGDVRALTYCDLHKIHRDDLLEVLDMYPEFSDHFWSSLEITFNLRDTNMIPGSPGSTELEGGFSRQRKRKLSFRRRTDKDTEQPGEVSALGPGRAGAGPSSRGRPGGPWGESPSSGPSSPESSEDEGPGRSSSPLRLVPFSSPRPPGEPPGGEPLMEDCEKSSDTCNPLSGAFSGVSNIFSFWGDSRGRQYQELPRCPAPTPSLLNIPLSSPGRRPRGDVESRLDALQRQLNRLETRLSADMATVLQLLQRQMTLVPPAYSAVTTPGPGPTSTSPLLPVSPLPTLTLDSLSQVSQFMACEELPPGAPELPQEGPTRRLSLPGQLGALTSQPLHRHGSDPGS

[29] = as §1; format: ADME, organism-based; details: Sprague-Dawley, plasma
[30] = biological target: Cytochrome P450 2C9 (Homo sapiens, UniProt P11712); experiment: Inhibition of CYP2C9 in human liver microsomes assessed as diclofenac alpha'-hydroxylation; format: ADME
Cytochrome P450 2C9, sequence (P11712 whole entry): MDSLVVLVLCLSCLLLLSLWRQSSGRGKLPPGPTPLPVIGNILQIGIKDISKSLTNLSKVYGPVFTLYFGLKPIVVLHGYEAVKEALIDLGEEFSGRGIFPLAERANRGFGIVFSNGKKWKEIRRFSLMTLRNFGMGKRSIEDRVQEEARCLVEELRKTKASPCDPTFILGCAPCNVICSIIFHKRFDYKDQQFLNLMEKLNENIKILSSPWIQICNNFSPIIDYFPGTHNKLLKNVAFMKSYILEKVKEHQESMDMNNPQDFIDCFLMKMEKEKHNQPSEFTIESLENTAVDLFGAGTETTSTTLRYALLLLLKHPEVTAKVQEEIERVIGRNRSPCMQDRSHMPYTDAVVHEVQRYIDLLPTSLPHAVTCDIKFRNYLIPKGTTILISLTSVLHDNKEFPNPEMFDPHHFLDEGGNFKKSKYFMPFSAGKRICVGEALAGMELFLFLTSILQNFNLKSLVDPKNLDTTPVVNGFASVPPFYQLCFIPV

[31] = Intrinsic clearance in human liver microsomes; format: ADME; details: read-out: CLH
[32] = biological target: Beta-3 adrenergic receptor (Macaca mulatta, UniProt Q28524); experiment: Agonist activity at rhesus monkey beta-3 adrenergic receptor expressed in CHO cells assessed as increase in intracellular cAMP accumulation after 30 mins by time-resolved fluorescence assay; format: functional, cell-based; in short: as §2
Beta-3 adrenergic receptor (Macaca mulatta, UniProt Q28524), sequence (Q28524 whole entry): as the sequence (Q28524 whole entry) above

[33] = Lipophilicity, log D of the compound at pH 7.3; format: physicochemical; details: buffer
[34] = tested on: Rattus norvegicus; experiment: Reduction of micturition pressure in iv dosed acetic acid-induced Sprague-Dawley rat bladder hyperactivity model administered as 1 to 2 hrs infusion; format: functional, organism-based
[35] = Fraction unbound in rhesus monkey plasma at 1 mg/kg, iv and 2 mg/kg, po; format: ADME, organism-based, Macaca mulatta
[36] = Oral bioavailability in Beagle dog at 2 mg/kg; format: ADME, organism-based, Canis lupus familiaris; details: in vivo
[37] = biological target: Voltage-dependent L-type calcium channel subunit alpha-1C (Homo sapiens, UniProt Q13936); experiment: Displacement of [3H]-diltiazem from human CaV1.2
[38] = Plasma clearance in rhesus monkey at 1 mg/kg, iv and 2 mg/kg, po; format: ADME, organism-based, Macaca mulatta
[39] = biological target: Beta-3 adrenergic receptor (Canis lupus familiaris, UniProt O02662); experiment: Agonist activity at dog beta-3 adrenergic receptor expressed in CHO cells assessed as increase in intracellular cAMP accumulation after 30 mins by time-resolved fluorescence assay; format: functional, cell-based; in short: as §2
Beta-3 adrenergic receptor (Canis lupus familiaris, UniProt O02662), sequence (O02662 whole entry): as the sequence (O02662 whole entry) above

[40] = Half life in Beagle dog at 1 mg/kg, iv and 2 mg/kg, po; format: ADME, organism-based, Canis lupus familiaris; details: in vivo
[41] = biological target: Beta-3 adrenergic receptor (Rattus norvegicus) (UniProt P26255); experiment: Agonist activity at rat beta-3 adrenergic receptor expressed in CHO cells assessed as increase in intracellular cAMP accumulation at 10^-10 to 10^-5 M after 30 mins by time-resolved fluorescence assay relative to R-(-)isoproterenol; format: functional, cell-based; in short: as §2
Beta-3 adrenergic receptor (Rattus norvegicus), sequence (P26255 whole entry): as the sequence (P26255 whole entry) above

[42] = Fraction unbound in Beagle dog plasma at 1 mg/kg, iv and 2 mg/kg, po; format: ADME, organism-based, Canis lupus familiaris

Nc1nc2c(s1)CC[C@H]2C(=O)Nc1ccc(C[C@@H]2CC[C@H]([C@H](O)c3cccnc3)N2)cc1
IC50 [1]: > 20000 nM | half-life [2]: 4 h | bioavailability [3]: 0% | clearance [4]: 32 mL/min/kg | Fu [5]: BLD | Activity [6]: 101% | CLint scaled [7]: 57 mL/min/kg | Papp [8]: < 1 ×10⁻⁶ cm/s | IC50 [9]: > 20000 nM | EC50 [10]: 0.37 nM

O=C(Nc1ccc(C[C@@H]2CC[C@H]([C@H](O)c3cccnc3)N2)cc1)[C@@H]1CCc2ccnn21
half-life [11]: 4 h | bioavailability [12]: 11% | Activity [13]: 86% | Activity [14]: 93% | IC50 [15]: 898 nM | CLint scaled [16]: 261 mL/min/kg | clearance [17]: 34 mL/min/kg | IC50 [1]: > 20000 nM | EC50 [18]: 434 nM | CLint scaled [19]: 31 mL/min/kg | Cp(f) [20]: 2 µM | Ratio IC50/EC50 [21]: 243 | IC50 [22]: > 100000 nM | Cp(f) [23]: 26.8 µM | IC50 [24]: > 30000 nM | half-life [2]: 3 h | Cp(f) [25]: 7.6 µM | IC50 [26]: > 100000 nM | Activity [27]: 69% | bioavailability [3]: 35% | IC50 [28]: > 30000 nM | clearance [4]: 24 mL/min/kg | fraction unbound [29]: 0.36 | IC50 [30]: > 100000 nM | CLint scaled [31]: 19 mL/min/kg | EC50 [32]: 4.7 nM | Activity [6]: 84% | logD [33]: 0.9 | Activity [34]: Dose-dependent effect | fraction unbound [35]: 1 | bioavailability [36]: 100% | CLint scaled [7]: 55 mL/min/kg | IC50 [37]: > 30000 nM | clearance [38]: 36 mL/min/kg | Papp [8]: 6 ×10⁻⁶ cm/s | EC50 [39]: 22 nM | half-life [40]: 8 h | IC50 [9]: > 20000 nM | Activity [41]: 98% | EC50 [10]: 3.7 nM | fraction unbound [42]: 0.7
